Screens as filed in PubChem BioAssay.
This is a sample that favours compounds with a hit; in the whole collection about 2.6% have one here.
NPY-Y2 antag – NPY-Y2 receptor antagonists, primary screen, cell-based; AID 793, 2007; 140,000 compounds, 0.99% hits; NPY-Y2 expressing cells, antagonist mode; inhibition, % at 2.7 µM; in the data active = inhibition above about 17%;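 also: 0% = vehicle with agonist challenge and 100% = reference antagonist with challenge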
Target sequence (P49146 whole entry, looked up): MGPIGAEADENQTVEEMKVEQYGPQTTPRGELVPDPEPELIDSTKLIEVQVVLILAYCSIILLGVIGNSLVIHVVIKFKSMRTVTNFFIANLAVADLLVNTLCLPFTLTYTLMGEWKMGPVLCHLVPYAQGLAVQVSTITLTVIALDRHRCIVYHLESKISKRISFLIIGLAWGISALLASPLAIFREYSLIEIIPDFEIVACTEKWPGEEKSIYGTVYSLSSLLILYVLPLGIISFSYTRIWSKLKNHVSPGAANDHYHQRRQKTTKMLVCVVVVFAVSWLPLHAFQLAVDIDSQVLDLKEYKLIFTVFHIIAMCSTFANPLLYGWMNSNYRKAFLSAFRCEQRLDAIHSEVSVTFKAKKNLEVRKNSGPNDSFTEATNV
NPY Y1 blocker – NPY-Y1 receptor antagonists, primary screen, cell-based | Neuropeptide Y receptor type 1 (Homo sapiens), P25929 | HEK293-CNG Y1 cells, membrane potential fluorescence; NPY at EC95, then isoproterenol | inhibition, % at 3.6 µM | 200,000 compounds, 1% hits;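 active = inhibition above the campaign mean inhibition of all tested compounds plus 3 SD, cut at about 20% in these data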;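 also: 0% = DMSO wells given NPY plus isoproterenol and 100% = isoproterenol alone without NPY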
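Test system – HEK293 Y1/CNG channel cell line · Also added – NPY agonist 25 nM, then isoproterenol 1 µM plus Ro 20-1724 25 µM · Compound dosing – one concentration, 3.6 µM, in 0.4% DMSO · Schedule – compound incubation 1 h at room temperature, readout 45 min post-stimulation · Technique – fluorescence, membrane potential probe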
NPY1 pot ag – NPY-Y1 receptor potentiators or agonists, primary screen, cell-based | NPY-Y1 expressing cells, potentiator/agonist activation | 220,000 compounds, 0.37% hits | activation, % at 3.6 µM | AID 1304, 2008 | Neuropeptide Y receptor type 1 (Homo sapiens), P25929; in the data active = activation above about 33%, passing the limit was not always enough;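 also: cells stimulated with NPY at EC10 then isoproterenol at EC100; 0% = low agonist plus stimulus and 100% = saturating agonist plus stimulus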
MT stabilizer – microtubule stabilizers in HeLa cells, primary screen, imaging, high-content imaging. HeLa tubulin immunostaining HCS, 24 h; share of cells brighter than vehicle mean+2SD. % tubulin-high responders, % at 10 µM. 200,000 compounds, 0.83% hits. AID 2205, 2009;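 active = plate Z-score above 3 for both tubulin-high and condensed-nucleus cell shares, with cell loss under 80%, at 10 µM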;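 also: anti alpha tubulin signal scored within the nucleus-defined area of each cell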
NPY-Y2 PAM-ag – NPY-Y2 potentiators or agonists, primary screen, cell-based; cells expressing NPY-Y2, potentiator/agonist read-out; activation, % at 3.6 µM; 220,000 compounds, 0.45% hits; in the data active = activation above about 27%;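 also: cells stimulated with NPY near EC25 plus isoproterenol at EC100; 0% = vehicle plus submaximal agonist and 100% = vehicle plus saturating agonist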
bCat nuc transl – modulators of beta-catenin nuclear translocation, primary screen, imaging, HeLa cells, immunofluorescence, high-content; nuclear translocation activity, % at 5 µM; 190,000 compounds, 0.3% hits;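 active = nuclear translocation activity above 50% at 5 µM, with a well cell count of 50 or more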;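 also: per-cell ratio of nuclear to cytoplasmic median beta-catenin stain intensity; plate controls were DMSO negative control for no effect and GSK-3 inhibitor IX positive control for full effect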
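Test system: HeLa cells, endogenous beta-catenin; Compound: single 5 µM dose plus 0.02–20 µM confirmation series; Times: compound exposure 24 h at 37°C; Signal: fluorescence imaging of beta-catenin antibody stain plus DAPI; Read-out: % activation, nuclear-to-cytoplasmic median beta-catenin signal ratio per cell.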
Active calls of the source: *; nt = no result given.

SMILES	NPY-Y2 antag	NPY Y1 blocker	NPY1 pot ag	MT stabilizer	NPY-Y2 PAM-ag	bCat nuc transl
C(=C\c1ccco1)/c1nc2ccccc2[nH]1	nt	2.0	4.9	6.5	-2.5	-1.9
Cc1cc(C)c2c(N)c3cccc(C)c3nc2n1	0.3	1.9	-8.6	13.2*	4.7	-2.9
CN(C1=NC(=O)C(CC(=O)Nc2ccc(Br)cc2)S1)c1ccc(O)cc1 (centres undefined)	-7.2	-14.9	22.1	1.7	31.1	-0.2
COc1ccc2[nH]c3c(NCc4ccco4)ncnc3c2c1	0.1	-3.9	19.8	27.0*	1.3	6.1
CCOC(=O)c1[nH]c(C)c(C(=O)Nc2ccccc2C)c1C	1.0	1.8	12.5	30.6*	-3.3	43.0
Cc1[nH][nH]c(=O)c1C(c1c(C)[nH][nH]c1=O)c1cn(Cc2ccc(Cl)c(Cl)c2)c2ccccc12	3.1	9.3	-2.0	5.6	1.5	98.8*
CN(Cc1ccc(Cl)s1)C(=O)CCl	nt	-1.5	3.9	3.4	2.4	3.6
CCCC1Cc2nc(Cl)c(C#N)cc2CO1 (centres undefined)	nt	nt	-20.0	nt	-2.6	-0.1
Cc1ccc([N+](=O)[O-])cc1NC(=O)CN(C(=O)c1ccccc1Cl)C1CCCCC1	25.9*	50.0*	-9.1	1.7	10.9	-3.9
CC1=C(C(=O)Nc2ccccc2F)C(c2ccsc2)C2=C(CC(C)(C)CC2=O)N1 (centres undefined)	5.5	-1.7	-3.8	15.0*	-7.3	-0.4
CCOc1cc(S(=O)(=O)N2CCC(Cc3ccccc3)CC2)c(OCC)cc1-n1cnnn1	5.4	1.1	3.7	2.5	5.9	-7.8
CC1=CC2=NC(=O)/C(=C\c3ccc(-c4cccc(Cl)c4)o3)C(=N)N2O1	10.5	1.6	-23.1	20.1*	3.7	119.2*
c1csc(CNc2nc(-c3cccs3)nc3ccccc23)c1	nt	1.7	-10.8	1.8	9.7	-2.0
CC1CCC(C(C)C)C(OCC(O)CNC(C)(C)C)C1 (centres undefined)	nt	-6.3	105.8*	2.7	99.4*	0.1
COC(=O)C1=C(C)NC(=O)CC1c1cc(Br)ccc1F (centres undefined)	1.9	-4.5	-15.9	1.5	-9.0	nt
CC1CCN(c2nc(N3CCCCC3)nc(N3CCCCC3)n2)CC1	nt	-1.1	-1.3	3.8	10.3	0.2
c1ccc(CC2CCN(C(c3cccs3)c3nnnn3C3CCCC3)CC2)cc1 (centres undefined)	5.3	-3.5	4.1	1.9	0.5	nt
CCCC(=O)Nc1nc(C)c(-c2csc(Nc3cc(OC)ccc3OC)n2)s1	0.6	-6.1	11.1	12.1	1.4	33.0
O=C(Nc1ccc(C#Cc2ccccc2)cc1)C1CC1	-3.1	-5.7	78.4*	1.1	38.4*	8.9
Cc1ccc(C2C(C#N)=C(N)N(N(C)C)C3=C2C(=O)CCC3)cc1 (centres undefined)	3.1	-2.4	14.5	2.6	4.7	nt
O=C(NCc1cccs1)C1CCN(S(=O)(=O)c2ccccc2F)CC1	nt	nt	10.9	nt	3.5	0.0
O=[N+]([O-])c1ccccc1OCC(O)CNC1CCCC1 (centres undefined)	nt	nt	112.3*	nt	103.9*	0.6
Cc1ccc(NC(=O)C2(N(C(=O)Cn3nnnc3N)c3ccc(C)cc3)CCCCC2)cc1	1.3	-6.0	40.6*	3.8	34.0*	0.1
COc1cccc2cc(-c3nc(-c4cccs4)cs3)c(=O)oc12	-1.9	0.5	-29.3	3.3	-19.6	-2.4
C=CCn1cc(/C=N/Nc2nc3ccccc3[nH]2)c2ccccc21	-2.9	-7.0	47.9*	2.8	47.2*	1.1
SMILES	NPY-Y2 antag	NPY Y1 blocker	NPY1 pot ag	MT stabilizer	NPY-Y2 PAM-ag	bCat nuc transl
CCN(CC)S(=O)(=O)c1ccc(Cl)c(NC(=O)COC(=O)c2cccn2C)c1	nt	9.9	-4.4	18.0*	14.5	-1.0
Cc1ccc2nc3c(cc2c1)CN(Cc1ccco1)C(=NCC1CCCO1)S3 (centres undefined)	4.1	7.0	4.5	5.2	8.6	-0.8
O=C(Cn1nc(CNc2ccc(Br)cc2)[n+]2c1CCCCC2)c1ccc([N+](=O)[O-])cc1	nt	nt	14.1	nt	-7.0	0.0
O=c1[nH]c(NCc2ccco2)nnc1Cc1ccccc1Cl	7.9	6.1	-0.9	58.7*	-6.8	3.1
Cn1c(=O)[nH]c(Nc2ccccc2)c([N+](=O)[O-])c1=O	nt	-1.3	9.6	4.6	-0.7	-5.6
Cc1cc(C)n(-c2nc3c(c(=O)[nH]c(=O)n3C)n2CCc2ccccc2)n1	0.0	2.2	7.8	40.9*	3.9	-2.4
CCOC(=O)C1CCCN(Cc2ccccc2OCC)C1 (centres undefined)	3.5	0.5	-0.8	1.0	-10.1	-3.0
CC1=C([N+](=O)[O-])C(c2cccc(Br)c2)C2=C(N1)c1ccccc1C2=O (centres undefined)	-4.2	5.3	24.9	11.5*	20.9	16.8
COC(=O)c1ccc(C)c(NS(=O)(=O)c2ccc3c(c2)OCCO3)c1	7.8	10.3	-5.0	21.0*	-0.2	7.0
COC(=O)N/N=C/c1cc(C)n(-c2ccccc2)c1C	3.5	-2.6	-14.2	6.4	2.8	-3.3
O=C(Nc1ccccc1)N1CCC(c2nc(-c3ccc(S(=O)(=O)N4CCOCC4)cc3)no2)CC1	-0.4	-4.1	6.1	26.2*	-11.1	-2.4
C/C(=N\n1cnnc1)c1ccccc1	nt	-2.3	13.7	1.7	7.1	0.6
COc1ccc(NC(=O)c2cccc(Oc3ccc([N+](=O)[O-])cc3Cl)c2)cc1	0.2	-3.5	-18.9	8.3	-7.6	92.6*
COc1ccc(/C=N/NC(=O)CCSc2nc3ccccc3s2)cc1	3.8	-4.9	14.0	29.3*	-6.5	130.9*
Cc1cccc(Cn2c(=O)n(-c3ccc(CC(=O)NCc4ccco4)cc3)c(=O)c3sccc32)c1	1.9	-0.5	-0.2	28.9*	-2.1	-1.2
Cc1cccc(CCNS(=O)(=O)c2ccc(S(=O)(=O)N3CCC(C)CC3)cc2)c1	0.6	22.0*	3.3	4.4	-3.0	nt
Cc1ccc(S(=O)(=O)N2CCCN(S(=O)(=O)c3ccc(C)cc3)CC2)cc1	1.1	-5.3	-3.7	3.0	-0.6	nt
COc1ccc(NC(=O)c2cccnc2SC)cc1OC	nt	-2.4	5.4	3.8	9.5	1.4
Cc1ccc(C)c(NC(=O)c2cccc(Oc3ccc([N+](=O)[O-])cc3Cl)c2)c1	3.4	2.7	-32.1	8.1	7.3	62.3*
CCC1(C)OCC(Cn2c3ccccc3c3ccccc32)O1 (centres undefined)	8.9	-1.2	-31.1	5.1	5.7	63.0*
